From PubChem
Hits are enriched below; roughly 3.6% of the tested compounds scored in any of these assays.
PAFAH1B2 inh: PAFAH1B2 enzyme inhibitors, primary screen, biochemical, fluorescence polarization, human; 340,000 compounds, 1.2% hits; Platelet-activating factor acetylhydrolase IB subunit alpha2 (Homo sapiens), P68402; recombinant PAFAH1B2, FP-rhodamine activity probe; inhibition, % at 3.39 µM;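 active = inhibition above the mean of all tested compounds plus 3 SD, cut at about 24% in these data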;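 note: 0% = enzyme with DMSO and 100% = wells lacking PAFAH1B2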
Target sequence (P68402 whole entry, looked up): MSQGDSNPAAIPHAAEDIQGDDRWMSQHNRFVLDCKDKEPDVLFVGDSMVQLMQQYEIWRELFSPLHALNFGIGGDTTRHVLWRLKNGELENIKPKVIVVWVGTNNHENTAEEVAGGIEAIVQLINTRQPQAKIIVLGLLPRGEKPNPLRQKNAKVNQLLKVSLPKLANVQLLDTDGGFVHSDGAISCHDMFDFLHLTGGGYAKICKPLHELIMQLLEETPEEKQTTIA
PAFAH2 FP inh: PAFAH2 enzyme inhibitors, primary screen, biochemical, fluorescence polarization, human; 340,000 compounds, 0.99% hits; inhibition, % at 3.39 µM; Platelet-activating factor acetylhydrolase 2, cytoplasmic (Homo sapiens), Q99487; recombinant PAFAH2, FP-rhodamine activity probe;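 active = inhibition above the mean over all tested compounds plus 3 SD, cut at about 30% in these data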;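 note: inhibitors block probe labeling of enzyme so polarization drops; 0% = enzyme with DMSO and 100% = wells lacking PAFAH2 protein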
pPAFAH inh: pPAFAH enzyme inhibitors, primary screen, biochemical, fluorescence polarization, human; recombinant pPAFAH, FP-rhodamine probe fluorescence polarization; inhibition, % at 3.39 µM; Platelet-activating factor acetylhydrolase (Homo sapiens), Q13093; 330,000 compounds, 1.5% hits;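 active = inhibition above the mean inhibition across the screen plus 3 SD, cut at about 25% in these data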;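 note: inhibitors block binding of the rhodamine activity-based probe so polarization drops; 0% = enzyme with DMSO and 100% = wells lacking pPAFAH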
PAFAH1B3 inh: PAFAH1B3 enzyme inhibitors, primary screen, biochemical, fluorescence polarization, human. Platelet-activating factor acetylhydrolase IB subunit alpha1 (Homo sapiens), Q15102. recombinant PAFAH1B3, FP-rhodamine probe. inhibition, % at 3.39 µM. 340,000 compounds, 0.28% hits. AID 492972, 2010;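 active = inhibition above the screen-wide average of all tested compounds plus 3 SD, cut at about 25% in these data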;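 note: 0% = enzyme with DMSO only and 100% = wells lacking PAFAH1B3 protein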
Target sequence (Q15102 whole entry, looked up): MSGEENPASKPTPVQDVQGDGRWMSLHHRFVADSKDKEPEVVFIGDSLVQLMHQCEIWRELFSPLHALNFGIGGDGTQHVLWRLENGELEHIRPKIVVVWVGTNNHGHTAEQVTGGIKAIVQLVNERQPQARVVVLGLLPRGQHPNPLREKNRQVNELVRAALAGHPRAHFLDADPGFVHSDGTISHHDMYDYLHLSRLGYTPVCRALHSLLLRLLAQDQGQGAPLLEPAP
VIM-2 inh: VIM-2 metallo-beta-lactamase inhibitors, primary screen, biochemical, epi-absorbance readout, Pseudomonas aeruginosa enzyme; purified VIM-2, nitrocefin hydrolysis, epi-absorbance fluorescence; inhibition, % at 5.6 µM; 290,000 compounds, 0.89% hits; AID 1527, 2009;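 active = inhibition above the mean of all tested compounds plus 3 SD, cutoff set per screening run, cut at about 7.5% in these data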;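 note: red hydrolysis product quenches plate fluorescence so inhibitors raise well fluorescence; 0% = enzyme with DMSO and 100% = DMSO without enzyme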
IMP-1 inhibitor: IMP-1 metallo-beta-lactamase inhibitors, primary screen, biochemical, epi-absorbance readout, Pseudomonas aeruginosa enzyme. metallo-beta-lactamase IMP-1 (Pseudomonas aeruginosa). purified IMP-1, nitrocefin hydrolysis, epi-absorbance fluorescence. inhibition, % at 5.6 µM. 290,000 compounds, 0.45% hits. AID 1556, 2009;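 active = inhibition above the mean plus 3 SD of all compounds in the same screening run, cut at about 4.5% in these data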;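 note: 0% = IMP-1 with DMSO and 100% = DMSO wells lacking enzyme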
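System: purified IMP-1; amount: IMP-1 0.2 nM before substrate addition; compound: single dose, 5.6 µM; times: 25 °C, 15 min preincubation, 25 min reaction; signal: Epi-absorbance via hydrolysed-nitrocefin quenching of white-plate fluorescence, 480/530 nm, EDTA stop; benchmarks: DMSO with and without IMP-1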
pPAFAH confirm: pPAFAH (PLA2G7) enzyme inhibitors, confirmation, biochemical, fluorescence polarization, human; recombinant pPAFAH, FP-Rh probe fluorescence polarization; inhibition, % at 3.39 µM; shares compounds with pPAFAH inh; 2,300 compounds, 72% hits;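 active = mean inhibition of the triplicate above the hit cutoff set for the earlier primary screen, cut at about 25% in these data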;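 note: 0% = enzyme with DMSO and 100% = wells lacking pPAFAH enzyme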
Starred values were filed as active, the others as inactive; / = no result given.

SMILES | PAFAH1B2 inh | PAFAH2 FP inh | pPAFAH inh | PAFAH1B3 inh | VIM-2 inh | IMP-1 inhibitor | pPAFAH confirm
O=C(O)CN1C(=O)/C(=C\c2cc(Br)ccc2OCc2ccc([N+](=O)[O-])cc2)SC1=S | 6 | 12 | 59* | 8 | 2 | 0 | 58*
Clc1nn2cnnc2c2ccccc12 | 3 | 5 | 3 | 4 | 0 | -4 | /
Cn1nc(-c2ccccc2)c(N2CCCCC2)cc1=O | 8 | 4 | 2 | -1 | -2 | 0 | /
Cc1ccc2c(c1)cc(C(=O)NCc1ccccc1)n2C | -1 | -4 | -6 | 0 | 0 | -1 | /
O=C(Nc1cccc(Cl)c1)Nc1nnc(-c2ccncc2)s1 | 7 | 8 | 42* | -4 | -3 | -5 | 35*
Cn1ncc(Br)c1C(=O)NC1CCCCCC1 | 7 | 0 | / | 1 | -3 | -3 | /
Cc1ccc(NS(=O)(=O)c2ccc(Cl)c(N=Nc3c(O)[nH]c(=O)[nH]c3=O)c2)cc1Cl | 16 | 41* | 89* | 26* | / | / | 89*
CC1CCN(Cc2c(O)ccc3c2O/C(=C\c2ccco2)C3=O)CC1 | 2 | 18 | 18 | 13 | -2 | 0 | /
CN1C(C(=O)NCc2ccco2)=CC(c2ccc(F)cc2)=NS1(=O)=O | -7 | 3 | 67* | -7 | -1 | 1 | 10
C=CC(C)(C)c1c(O)c(CC=C(C)C)c(O)c2c(=O)c3ccc(O)c(O)c3oc12 | 3 | -27 | 45* | 16 | / | / | 49*
Oc1nc(Nc2cccc(Cl)c2)sc1/C=C1\C=Nc2ccccc21 | 10 | -4 | 37* | 15 | -2 | -4 | 29*
COc1cc(-c2nc(-c3cccnc3)no2)cc(OC)c1OC | 7 | 3 | 40* | 7 | 1 | -1 | 2
COc1cccc(N2CCN(C(=O)CN3C(=O)NC(C)(c4ccc5ccccc5c4)C3=O)CC2)c1 (configuration not stated) | -2 | -2 | 2 | -3 | / | / | /
O=C(NN=Cc1ccc(N2CCOCC2)s1)c1ccc([N+](=O)[O-])cc1 | -1 | -4 | 7 | 10 | / | / | /
Cc1ccc(CC2C(=O)N(c3ccc(C)cc3)C(=O)C2C)cc1 (configuration not stated) | 12 | -10 | 3 | 9 | -4 | -3 | /
COc1cccc(=O)c2c(C)n(-c3ccc(C(=O)O)cc3)c(C)c12 | 2 | 10 | 37* | 6 | 8 | -2 | 1
O=C(N/N=C/c1cccc(F)c1)c1cc(-c2ccco2)nc2ccccc12 | 2 | 8 | 39* | 9 | -1 | -3 | 21
CC(=O)OCCNc1cc(SCc2ccco2)c2nonc2c1[N+](=O)[O-] | -3 | 11 | 58* | 8 | 5 | 1 | 6
CCCCN(Cc1nc2ccccc2c(=O)[nH]1)C(=O)CN1C(=O)NC2(CCCCC2)C1=O | 1 | 3 | -3 | 8 | / | / | /
O=C(Nc1ccc(Nc2ccncc2)cc1)c1ccc([N+](=O)[O-])cc1 | 5 | 2 | 4 | 3 | -3 | -1 | /
CCOc1ccc(C(=O)NCc2ccco2)cc1OCC | 6 | -3 | 1 | 2 | -2 | -2 | /
CCCCCC(=O)Cc1cc(O)cc2c1C(=O)Oc1cc(O)c(C(=O)O)c(CCCCC)c1O2 | / | / | 43* | / | / | / | 59*
Cc1ccc(C(=O)Nc2cc(Cl)ccc2OC(=O)c2ccc(C)cc2)cc1 | / | / | 9 | / | -3 | -2 | /
CCN(CC)c1ccc(NS(=O)(=O)c2ccc(-c3ccc(=O)[nH]n3)o2)c(C)c1 | 6 | 10 | 68* | 2 | 3 | -11 | 50*
